Data taken from the RNAGym collection of RNA variant scans (doi:10.1126/science.aae0568).
This sample holds only a part of the variants without activity.

B1: tRNA (parent)
chain: GUUCCGUUGGCGUAAUGGUAACGCGUCUCCCUCCUAAGGAGAAGACUGCGGGUUCGAGUCCCGUACGGAACG

Variants of: B1
Assay: yeast fitness relative to wild type (ratio to wild type); higher = fitter; tRNA-Arg(CCU), competitive growth, 37 C, YPD
Outline: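 The tRNA-Arg(CCU) gene variants were made by chemical synthesis with a 3% per-site mutation rate at 69 sites and inserted at the native genomic locus of Saccharomyces cerevisiae. After pooling, the strains were competed in YPD at 37°C for 24 hours in six parallel replicates. Gene amplicons from the start population and each end population were read by 100-nucleotide paired-end sequencing, and Darwinian fitness relative to wild type was taken from genotype frequency changes. Genotypes needed ≥ 100 starting reads, and estimates < 0.5 were set to 0.5.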

Point of comparison: C27G C33U A69C, yeast fitness 0.544. Against it:
- C27G C29U — higher, 0.578
- C27G C49U A65U A70G — lower, ≤ 0.5
- C27G C31U G68A — lower, ≤ 0.5
- C27A C30A A43C C62G — lower, ≤ 0.5
- C27G C30G U64G — lower, ≤ 0.5
- C27G A43U C55G — lower, ≤ 0.5
- C27G G39A C61G C62G — lower, ≤ 0.5
- C27G C30U — higher, 0.619
- C27G C30A — higher, 0.632
- C27G A40U A57U C66A — lower, ≤ 0.5
- C27G C34G U54A A70U — lower, ≤ 0.5
- C27A A45G — higher, 0.874
- C27A A45C — higher, 0.796
- C27G C49U C60A — lower, ≤ 0.5
- C27A U28G U64C — lower, ≤ 0.5
- C27G C30G C62A — lower, ≤ 0.5
- C27G A57C U59A C62G G68A — lower, 0.532
- C27G A37G A70C — lower, 0.533
- C27G C34A C46G C55A — lower, ≤ 0.5
- C27A A65C — higher, 0.878
- C27A A65G — higher, 1.02
- C27G G39C — higher, 0.585
- C27A C31U C33A A42U G67A — lower, ≤ 0.5
- C27G A40G G51A — lower, 0.541
- C27G A45U G67A — lower, ≤ 0.5
- C27A A70G — higher, 0.857
- C27A C30U C33G A37C A57U — lower, ≤ 0.5
- C27G G39A G67A — higher, 0.59
- C27G A43C C46U G58A — higher, 1.02
- C27A G50C — higher, 0.721
- C27A G50A — higher, 0.848
- C27G G38C C55U — lower, ≤ 0.5
- C27G C46U C60U — higher, 0.626
- C27G C31A A70C — lower, 0.539
- C27G C31A C60G — lower, ≤ 0.5
- C27G A37G G38A — lower, ≤ 0.5
- C27G C46U U54C — higher, 0.738
- C27A A45C G56C C60U G68U — lower, ≤ 0.5
- C27A C33U A42U — lower, ≤ 0.5
- C27G A43G U47G A70G — lower, ≤ 0.5
- C27A U53G — higher, 0.651
- C27G C33U G44C C49U — lower, ≤ 0.5
- C27G G39A C46U C66U — lower, ≤ 0.5
- C27G G39C G52A — lower, ≤ 0.5
- C27G C31A C46A G56C — lower, ≤ 0.5
- C27A U59C C62A — lower, ≤ 0.5
- C27G C31G A69U — lower, ≤ 0.5
- C27G C55A A70U — lower, ≤ 0.5
- C27G C31A A37C G50A C61G — lower, ≤ 0.5
- C27A C29U C49U — lower, ≤ 0.5
- C27G C49U U54G — lower, ≤ 0.5
- C27G A37G G63C U64C — lower, ≤ 0.5
- C27A G41A U47A — lower, ≤ 0.5
- C27A G41C A43C A69U — lower, ≤ 0.5
- C27G C46U G50A C66U — lower, ≤ 0.5
- C27A A69C — higher, 0.875
- C27G C61A — higher, 0.582
- C27G C61G — higher, 0.554
- C27A C34G A40G A65G — higher, 0.799
- C27A G44C G51A — lower, ≤ 0.5
- C27A C34G A42G G50A C62G — lower, ≤ 0.5
- C27G A43C — higher, 0.611
- C27G A57C C62U — lower, 0.511
- C27G A36U A45U A69C — higher, 0.577
- C27G A40U A70C — lower, ≤ 0.5
- C27G C31U C46G G51C — lower, ≤ 0.5
- C27A U47A G56C A69C — higher, 0.894
- C27G C30U A42U — higher, 0.651
- C27A C29U A40G — lower, ≤ 0.5
- C27G C46U C62U G68C — lower, ≤ 0.5
- C27G G48A C60U — lower, ≤ 0.5
- C27G G48A C60G — higher, 0.751
- C27A C30U C33G — higher, 0.634
- C27G A65G C66G — lower, ≤ 0.5
- C27G C46A C49G — higher, 0.704
- C27A A43U — higher, 1.03
- C27A C46U G52A — higher, 0.644
- C27G A42C C62G — higher, 0.561
- C27A G52A — higher, 0.619
- C27G A36C A42U C66U — lower, ≤ 0.5
- C27A C31A C46G — higher, 0.688
- C27G C33U A45U — higher, 0.568
- C27G G48A G67C A69U — lower, 0.525
- C27A C29U C61U — lower, ≤ 0.5
- C27A C30G C49U G56C C66U — lower, ≤ 0.5
- C27G C31U C60A — higher, 0.602
- C27A U32G — higher, 0.595
- C27G C31U A42G U53C — lower, ≤ 0.5
- C27A A45U C60G A65U — lower, 0.54
- C27G C31U U53C — higher, 0.573
- C27A C30U G44C — lower, ≤ 0.5
- C27G C49A G58C — lower, ≤ 0.5
- C27G G41C — higher, 1.01
- C27A U47A G56C — higher, 0.694
- C27G A42C G50C G56A C66G — lower, ≤ 0.5
- C27G C33G C55A — lower, ≤ 0.5
- C27A G68U — higher, 0.805
- C27A G68A — higher, 0.787
- C27A C55U A57C C61A C62G — lower, ≤ 0.5
- C27A U47C U64C A70C — lower, 0.535
- C27G C29A C55G — lower, ≤ 0.5
- C27G C29U A37G A45G C60A G68A — lower, ≤ 0.5
- C27G A43C C62U — higher, 0.599
- C27G G39A C46U A70G — lower, ≤ 0.5
- C27G A37C G52C — lower, ≤ 0.5
- C27G C30G C33G A37C G52C — lower, ≤ 0.5
- C27A G44C U59A — lower, ≤ 0.5
- C27A U64C — higher, 0.943
- C27A C33A C46A G63C — lower, ≤ 0.5
- C27A U35C A57C — higher, 0.619
- C27G A42C C55A — higher, 0.682
- C27G C34G A57G G67C A69U — lower, ≤ 0.5
- C27A C31G A65U — higher, 0.679
- C27A A45C C49A C61U — lower, ≤ 0.5
- C27G C33G G39A C46U C61U A69U — higher, 0.585
- C27A G56C C62A A65C — higher, 0.611
- C27A C31G C46U — higher, 0.621
- C27G C34G — lower, ≤ 0.5
- C27G A36G C61A A65U — lower, ≤ 0.5
- C27G G39A C66U G68C — higher, 0.575
- C27G C33U A40G C49U A69C — higher, 0.703
- C27G C31G U54G A70C — lower, ≤ 0.5
- C27G A36G A69U — higher, 0.641
- C27A G51C — higher, 0.704
- C27A C34G G38A G63C — lower, ≤ 0.5
- C27G C46U A69C — higher, 0.735
- C27G G41C C66U — higher, 0.747
- C27G C34A G68C — lower, ≤ 0.5
- C27A C34U A42C U53G — lower, ≤ 0.5
- C27G C49U — higher, 0.614
- C27G C49G — higher, 0.621
- C27A C34U — higher, 0.598
- C27A U64A G68C — lower, ≤ 0.5
- C27G G39A C46U G68A — lower, ≤ 0.5
- C27A G39C A57U — lower, ≤ 0.5
- C27G C49A A57U — lower, ≤ 0.5
- C27G A36G A40G A69C — lower, ≤ 0.5
- C27G A36G A40G A69U — lower, ≤ 0.5
- C27G A36G A70U — lower, ≤ 0.5
- C27A C34A G67U A69C — lower, ≤ 0.5
- C27G A37C G39A A45C — higher, 0.646
- C27G A37G A57C G68C A69C — lower, ≤ 0.5
- C27G G48A — higher, 0.565
- C27G G48C — higher, 0.632
- C27G C31A G56A — lower, ≤ 0.5
- C27G C29A C33A A43C — higher, 0.574
- C27A C31G A65U A70G — lower, ≤ 0.5
- C27A C46U A70U — higher, 0.733
- C27A C31G — higher, 0.957
- C27G G41C G68C — higher, 0.626
- C27A G51A A70G — lower, ≤ 0.5
- C27G C55U — lower, ≤ 0.5
- C27G C55G — lower, ≤ 0.5
- C27G A45U C55A G56A — lower, ≤ 0.5
- C27G C46U G51A — higher, 0.633
- C27A C31G A57C U64A G68A — lower, ≤ 0.5
- C27G C34A C60A — higher, 0.551
- C27A A65U G67C — higher, 0.613
- C27A C55U — higher, 0.662
- C27G C31U U53C C66A — lower, ≤ 0.5
- C27G A69G — higher, 0.652
- C27G A69C — higher, 0.654
- C27A U47G A69C — lower, ≤ 0.5
- C27A U53A G58C A70C — higher, 0.57
- C27A G41A U47A A69U — lower, ≤ 0.5
- C27G A43C G56C — lower, ≤ 0.5
